{"source": "ChEMBL document CHEMBL1123282", "about": "“Antiinflammatory activity of substituted 6-hydroxypyrimido[2,1-f]purine-2,4,8(1H,3H,9H)-triones. Atypical nonsteroidal antiinflammatory agents” (J Med Chem, 1986)", "test_system": "Rattus norvegicus", "experiment": "compound was tested in vivo for antiinflammatory activity against rats by RPAR(reverse passive Arthus reaction) synovitis method", "assay_type": "functional", "procedure,_shortened": "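Lewis rats dosed orally 1 h before iv BSA (2.28 mg) and intraarticular rabbit anti-BSA (0.54 mg) into one knee, saline into the other; dosed orally again at 3 h. Total dose counted. At about 17 h, subpatellar tissue with synovium weighed; Δ weight between the two knees taken as the response. Compared with lesion controls by ANOVA.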", "data": [{"smiles": "Cn1c(=O)c2c(nc3n(Cc4ccccc4)c(=O)/c(=C/O)c(=O)n23)n(C)c1=O", "values": [{"measurement": "Inhibition", "value": 14, "unit": "%"}]}]}
